Measured values taken from article PMC11615718 (RSC Advances, 2024).
Values joined by “and” are separate entries in the source; they are usually repeats but may differ in a detail not shown here. Equal values may be shown once. Read-outs that look alike come from different tables or passages of the source.

What was measured:
[1] = target: KCa3.1 channel (Homo sapiens, UniProt O15554+P0DP23); experiment: QPatch-HTX patch-clamp, KCa3.1 activation; assay type: cell-based
In short: (§1)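 Automated whole-cell patch clamp on a QPatch-HTX. Test compound came from 10 mM DMSO stocks, diluted in fixed ratios into each channel's own extracellular solution, over 300 nM to 30 μM. Each current slope was the mean of five measurements at the end of each liquid period. Activation was normalised per cell to a saturating 30 μM activator applied before washout; otherwise currents were normalised to the last vehicle period. Hill fit used ≥3 cells.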

[2] = Plasma pharmacokinetics after single i.p. dose; assay type: in vivo, BALB/c mice; settings: 30 mg kg^−1 i.p.
In short: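 Female BALB/c mice (7–9 weeks old, n = 4 per time point) received a single i.p. dose of 30 mg kg−1 in 3% DMSO + 97% peanut oil. Blood was taken at 0, 0.25, 0.5, 1, 2, 4, 8 and 24 h. Plasma (20 μL) was mixed with 60 μL methanol:dichloromethane (1:1), then test compound was quantified by LC-MS on a C18 column with a water/acetonitrile (0.1% formic acid) gradient.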

[3] = 14-day i.p. tolerability in mice; assay type: in vivo, C57BL/6 mice; settings: 30 mg kg^−1 i.p. daily for 14 days, female C57BL/6
In short: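 Female C57BL/6 mice (6–7 weeks old, n = 6 per group) got test compound at 6 mg mL−1 in 3% DMSO + 97% peanut oil. The preparation was thawed, heated to ~60 °C and cooled before dosing. Dose was ~100 μL i.p. (30 mg kg−1) once daily for 14 days; vehicle-injected controls. Body weight was taken every 2–4 days. At day 14, serum AST was measured by colorimetric kit, and organs were paraffin-embedded and H&E-stained.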

[4] = Solubility in DMSO by UV-Vis spectrophotometry; assay type: physicochemical
In short: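 Excess test compound (50 mg) was shaken in 500 μL DMSO at 1000 rpm for 24 h, then filtered through 0.22 μm and diluted 100-fold in DMSO. Concentration came from absorbance at the peak, read against a blank-corrected calibration curve at 345 nm. Standards were serial dilutions in DMSO from 0.5 to 0.007 mg mL−1.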

[5] = Tissue biodistribution by LC-MS after 14-day dosing; assay type: in vivo, C57BL/6 mice; settings: female, C57BL/6, mouse, ip, 30 mg kg^−1
In short: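 After 14 days of daily i.p. dosing (30 mg kg−1 in 3% DMSO/97% peanut oil), brain, kidney and liver were harvested at termination. Pre-weighed organs were homogenised in methanol:dichloromethane (1:1), held 30 min at 4 °C and spun 10 min at 14000 rpm, 4 °C. LC-MS used a C18 column at 40 °C and 0.3 mL min−1, with a water/acetonitrile (0.1% formic acid) gradient from 20% to 95% B over a 10 min run.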

[6] = target: KCa2.2 (Rattus norvegicus, UniProt P70604); experiment: QPatch-HTX patch-clamp, KCa2.2; assay type: cell-based
In short: as §1

[7] = target: KCa2.3 (Homo sapiens, UniProt Q9UGI6); experiment: QPatch-HTX patch-clamp, KCa2.3; assay type: cell-based
In short: as §1

[8] = up to 30 mg kg^−1 i.p., mice; cited from earlier work
[9] = experimental mice; cited from earlier work
[10] = tested on: small-conductance Ca2+-activated KCa2 channels; settings: cited from earlier work
[11] = up to 30 mg kg^−1 i.p., Sprague-Dawley rats; cited from earlier work

Sequence of KCa3.1 channel (O15554 whole entry, one chain of several): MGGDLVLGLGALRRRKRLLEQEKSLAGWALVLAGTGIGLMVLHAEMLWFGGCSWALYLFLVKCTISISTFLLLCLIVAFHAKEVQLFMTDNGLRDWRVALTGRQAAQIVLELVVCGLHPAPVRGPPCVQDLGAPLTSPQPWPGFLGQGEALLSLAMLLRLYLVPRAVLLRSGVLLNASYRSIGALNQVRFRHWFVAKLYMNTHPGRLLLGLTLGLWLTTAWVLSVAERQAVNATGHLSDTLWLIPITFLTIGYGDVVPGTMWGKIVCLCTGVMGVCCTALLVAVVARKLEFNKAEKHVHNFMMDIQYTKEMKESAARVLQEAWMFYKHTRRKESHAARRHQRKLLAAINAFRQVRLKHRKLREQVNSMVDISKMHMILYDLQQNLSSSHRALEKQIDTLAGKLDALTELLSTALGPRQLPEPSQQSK
Sequence of KCa2.3 (Q9UGI6 whole entry): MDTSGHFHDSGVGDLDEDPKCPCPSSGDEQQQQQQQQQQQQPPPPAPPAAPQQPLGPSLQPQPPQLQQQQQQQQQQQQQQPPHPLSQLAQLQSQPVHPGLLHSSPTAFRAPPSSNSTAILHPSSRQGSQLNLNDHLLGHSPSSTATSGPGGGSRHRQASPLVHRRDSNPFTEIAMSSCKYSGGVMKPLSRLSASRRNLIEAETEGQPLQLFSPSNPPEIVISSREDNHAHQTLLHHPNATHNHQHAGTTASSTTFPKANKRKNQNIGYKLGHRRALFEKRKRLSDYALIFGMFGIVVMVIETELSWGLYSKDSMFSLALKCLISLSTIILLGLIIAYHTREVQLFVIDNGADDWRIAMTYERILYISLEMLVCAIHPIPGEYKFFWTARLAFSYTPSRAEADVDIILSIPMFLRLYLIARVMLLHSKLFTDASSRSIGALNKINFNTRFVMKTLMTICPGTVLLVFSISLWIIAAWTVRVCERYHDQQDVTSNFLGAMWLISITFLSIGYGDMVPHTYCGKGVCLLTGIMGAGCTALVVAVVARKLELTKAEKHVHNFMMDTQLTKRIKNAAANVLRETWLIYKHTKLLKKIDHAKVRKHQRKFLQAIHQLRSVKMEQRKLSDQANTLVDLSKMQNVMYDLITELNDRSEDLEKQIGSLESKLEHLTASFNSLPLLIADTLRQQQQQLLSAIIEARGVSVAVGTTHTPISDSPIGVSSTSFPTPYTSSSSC
Sequence of KCa2.2 (P70604 whole entry): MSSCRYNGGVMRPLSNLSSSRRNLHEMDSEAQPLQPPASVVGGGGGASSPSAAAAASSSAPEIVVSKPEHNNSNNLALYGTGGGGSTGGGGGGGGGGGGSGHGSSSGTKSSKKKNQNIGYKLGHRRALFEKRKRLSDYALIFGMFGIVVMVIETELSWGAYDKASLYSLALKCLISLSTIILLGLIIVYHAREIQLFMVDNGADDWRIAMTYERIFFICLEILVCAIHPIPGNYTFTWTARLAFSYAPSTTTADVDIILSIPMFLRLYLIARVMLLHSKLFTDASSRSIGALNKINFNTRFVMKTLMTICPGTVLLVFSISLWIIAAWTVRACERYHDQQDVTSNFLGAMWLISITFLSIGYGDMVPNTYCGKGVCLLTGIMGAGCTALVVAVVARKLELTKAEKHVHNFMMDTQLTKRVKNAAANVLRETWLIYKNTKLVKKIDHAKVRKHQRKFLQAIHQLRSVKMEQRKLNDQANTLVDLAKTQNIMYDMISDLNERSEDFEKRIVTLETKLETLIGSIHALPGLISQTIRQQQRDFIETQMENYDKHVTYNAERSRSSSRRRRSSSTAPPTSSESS

Row | EC50 [1] [µM] | Cmax relative to EC50 for KCa3.1 activation ([2]; at 15 min) | MRTlast ([2]; female BALB/c mice, plasma) [h] | circulating half-life (t1/2) ([2]; female BALB/c mice, plasma) [h] | Cmax ([2]; female, BALB/c, mouse, plasma, ip, 30 mg/kg, peak plasma concentration (Cmax), female BALB/c mice, at 15 min) | solubility at 24 h [4] | concentration at 14 days ([5]; kidney) [ng/g] | concentration at 14 days ([5]; liver) [ng/g] | EC50 [6] [µM] | EC50 [7] [µM] | SMILES | Change in serum aspartate aminotransferase (AST) vs vehicle [3] | Mouse body weight loss vs vehicle [3] | Tolerability [8] | Effect on blood pressure [9] | Selectivity for KCa3.1 over KCa2 channels [10] | Tolerability [11]
1 | 1.9 | about 15 times | 4.82 | 2.84 | 6290 ng/mL and 29.2 µM | 40600 µg/mL and 189000 µM | 60.7 | 22.5 | – | – | Cc1cc2sc(N)nc2c2cccnc12 [SKA-346, 5-methyl-[1,3]thiazolo[4,5-f]quinolin-2-amine] | did not cause any significant change | no significant mouse body weight loss | – | – | – | –
2 | 1.7 | – | – | – | – | – | – | – | 11.9 | 29.3 | Nc1nc2c(cc(C(F)(F)F)c3ncccc32)s1 [NKV-104, 5-(trifluoromethyl)thiazolo[4,5-f]quinolin-2-amine] | – | – | – | – | – | –
3 | – | – | – | – | – | – | – | – | – | – | Nc1nc2c(ccc3ccccc32)s1 [SKA-31, Naphtho[1,2-d]thiazol-2-ylamine] | – | – | well-tolerated | lowered blood pressure | lacked selectivity | well-tolerated
